Source: PubChem
Rows were chosen to be rich in hits. Some 2.5% of all compounds tested hit in one or more screens of this group.
KLK7 zymogen act: activators of human kallikrein-7 zymogen. P49862. purified proKLK7, EDANS-DABCYL substrate fluorescence; 100% is mature enzyme control, 0% vehicle. activation, % at 7 µM. actives 0.9% (n = 370,000). AID 652039;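 active = activation above the mean of all tested compounds plus 3 SD, computed per campaign excluding outliers beyond control limits, cut at about 13% in these data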
Target sequence (P49862 whole entry, looked up): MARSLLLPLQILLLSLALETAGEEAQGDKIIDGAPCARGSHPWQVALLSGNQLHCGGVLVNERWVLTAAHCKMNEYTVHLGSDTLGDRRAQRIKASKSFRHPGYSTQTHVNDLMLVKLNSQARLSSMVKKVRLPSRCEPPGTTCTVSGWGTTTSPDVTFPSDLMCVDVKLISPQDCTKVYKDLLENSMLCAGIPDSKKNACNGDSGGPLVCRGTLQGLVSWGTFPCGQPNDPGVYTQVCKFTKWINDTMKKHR
ADAM17 inh: inhibits human ADAM17; P78536; recombinant ADAM17, EDANS/DABCYL FRET peptide cleavage; inhibition, % at 6.95 µM; actives 0.83% (n = 370,000);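 active = inhibition above the mean of compounds lying between control limits plus 3 SD, set per campaign, cut at about 8.5% in these data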
ADAM10 inh: ADAM10 inhibition, QFRET primary screen. O14672. recombinant ADAM10, EDANS/DABCYL FRET peptide cleavage, 3 h. inhibition, % at 7 µM. actives 0.62% (n = 370,000). AID 720582;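 active = inhibition above a per-campaign cutoff equal to the mean of compounds falling between control-based bounds plus 3 SD, cut at about 20% in these data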
JMJD2C inh: inhibitors of human GASC-1 (JMJD2C) demethylase | AID 2099 | GST-JMJD2C(1-420) H3K9me3 demethylation, DELFIA europium | Q9H3R0 | inhibition, % at 2.35 µM | actives 0.069% (n = 330,000);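 active = more than half of a compound's replicate wells show inhibition beyond 50%, single wells judged on their own value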;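 also: signal counts dimethyl H3K9 product captured on neutravidin plate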
Target sequence (Q9H3R0 1-420 limits assumed): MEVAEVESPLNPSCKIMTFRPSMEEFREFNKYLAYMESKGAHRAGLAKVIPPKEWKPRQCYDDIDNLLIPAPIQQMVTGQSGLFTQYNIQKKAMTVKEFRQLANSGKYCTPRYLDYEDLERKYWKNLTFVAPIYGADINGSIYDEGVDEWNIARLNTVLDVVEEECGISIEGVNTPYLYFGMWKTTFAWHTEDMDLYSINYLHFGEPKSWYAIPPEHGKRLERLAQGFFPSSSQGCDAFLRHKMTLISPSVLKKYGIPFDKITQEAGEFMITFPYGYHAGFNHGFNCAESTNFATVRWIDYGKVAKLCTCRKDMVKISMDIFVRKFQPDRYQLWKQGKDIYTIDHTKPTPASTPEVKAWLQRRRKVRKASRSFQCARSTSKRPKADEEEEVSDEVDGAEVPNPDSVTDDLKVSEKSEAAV
NR2E3 ag-1: activates human NR2E3 receptor. CHO-S Gal4-NCOR/VP16-NR2E3 two-hybrid, luciferase. Q9Y5X4. actives 0.35% (n = 360,000). inhibition of corepressor binding, % at 3.98 µM;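 active = inhibition above the mean of all tested compounds plus 3 SD, cut at about 70% in these data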;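 also: higher means lower luciferase signal from less NR2E3 corepressor binding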
NR2E3 ag-2: activates human photoreceptor nuclear receptor NR2E3; GST-NR2E3/biotin-RetCOR TR-FRET, 1536-well; inhibition of corepressor binding, % at 4.78 µM; actives 0.12% (n = 320,000); AID 2300;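 active = percent inhibition above the cutoff of mean plus 3 SD of all tested compounds, set per screening campaign, cut at about 20% in these data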
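System: GST-tagged NR2E3 plus biotinylated RetCOR corepressor; Buffer or medium: pH 7.5 Tris-based buffer; Probe or stimulus: RetCOR corepressor, biotinylated, 7 nM; Doses: compound at 4.8 µM, single dose; Schedule: 5 h incubation at 4 °C; Technique: time-resolved FRET; Evaluation: percent inhibition of TR-FRET ratio; Replication: one well per compound, singlicate testing.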
ADAM10 confirm: human ADAM10 inhibition, confirmation; actives 1% (n = 2,100); inhibition, % at 6.95 µM; shares compounds with ADAM10 inh; ADAM10 QFRET peptide cleavage, EDANS fluorescence;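 active = inhibition above about 20% chosen separately for each screening run, limit read from the data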
ADAM17 ctr: inhibits human ADAM17 in ADAM10 exosite counter-screen | ADAM17 QFRET peptide cleavage, EDANS fluorescence | shares compounds with ADAM10 inh | inhibition, % at 6.95 µM | actives 0.5% (n = 2,100);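 active = mean triplicate inhibition above the solvent-only control wells' mean plus 3 SD, cut at about 12% in these data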
ADAM10 counter: ADAM10 inhibition, counter-screen for ADAM17 exosite hits | shares compounds with ADAM17 inh | recombinant ADAM10, EDANS/DABCYL FRET peptide cleavage, 3 h | inhibition, % at 6.95 µM | actives 47% (n = 2,900) | AID 743256;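 active = mean inhibition over the triplicate runs exceeds the activity threshold set in the earlier primary screen, cut at about 20% in these data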
ADAM17 confirm: human ADAM17 inhibition, confirmation. actives 65% (n = 2,900). recombinant ADAM17, EDANS/DABCYL QFRET peptide cleavage. shares compounds with ADAM17 inh. inhibition, % at 6.95 µM;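 active = mean inhibition across replicates above the hit cutoff set in the primary screen, cut at about 8.5% in these data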
Of the large screens only hits and unclear results are named; the others gave an inactive call (follow-up assays come after a bar, where shown).

CN(C)S(=O)(=O)c1cccc(NC(=O)CSc2nc3ccccc3n2-c2ccccc2)c1	ADAM17 inh 10, ADAM10 inh 20 | ADAM10 confirm inactive | ADAM17 ctr inactive | ADAM10 counter 24 | ADAM17 confirm 13
COC(=O)c1cc(-c2ccc(OC)c(OC)c2)c(=O)n2c1CCC2	none (no result: JMJD2C inh, NR2E3 ag-1, NR2E3 ag-2)
O=C(Nc1ccc(C(O)(C(F)(F)F)C(F)(F)F)cc1)c1ccccc1C(F)(F)F	none (no result: KLK7 zymogen act, JMJD2C inh, NR2E3 ag-1, NR2E3 ag-2)
Nc1ccc2c(c1)C(=O)c1ccccc1-2	none
O=C(O)CSc1ncnc2c1oc1ccccc12	none
O=C(CNc1cc(S(=O)(=O)N2CCCC2)ccc1OCC(F)(F)F)Nc1cccc(C(F)(F)F)c1	ADAM17 inh 11, ADAM10 inh 26 | ADAM10 confirm inactive | ADAM17 ctr inactive | ADAM10 counter 41 | ADAM17 confirm 17
CCCCC[C@@H](C)N1C[C@H](COCc2ccccc2)Oc2cc(N3CCC[C@@H]3CO)ccc2S1(=O)=O	ADAM17 inh 8.7, ADAM10 inh 21.4 (no result: JMJD2C inh, NR2E3 ag-2) | ADAM10 confirm inactive | ADAM17 ctr inactive | ADAM10 counter inactive | ADAM17 confirm 10.3
COc1ccc(-n2c(Cc3cccs3)nnc2SCC(=O)Nc2ccc(OCc3ccccc3)cc2)cc1	ADAM17 inh 11, ADAM10 inh 21 (no result: JMJD2C inh, NR2E3 ag-1, NR2E3 ag-2) | ADAM10 confirm inactive | ADAM17 ctr inactive | ADAM10 counter 25 | ADAM17 confirm 16
CC(=O)c1c(C)nn(CC(O)COc2ccc3ccccc3c2)c1C (stereo not drawn)	none
CCCCC[C@H](C)N1C[C@@H](COCc2ccccc2)Oc2cc(N3CC[C@H](O)C3)ccc2S1(=O)=O	ADAM17 inh 12.7, ADAM10 inh 20.7 (no result: JMJD2C inh, NR2E3 ag-2) | ADAM10 confirm inactive | ADAM17 ctr inactive | ADAM10 counter 29.8 | ADAM17 confirm 21.1
COc1ccc(C(O)c2nc(-c3cccc(C(F)(F)F)c3)cs2)cc1 (stereo not drawn)	ADAM17 inh 12.7 (no result: JMJD2C inh, NR2E3 ag-2) | ADAM10 counter 26.7 | ADAM17 confirm 13.3
CCOc1ccc(NC(=O)CN(C)C(=O)c2ccccc2OCc2cccc(C)c2)cc1OCC	none
CC(C)CCNC(=O)CO/N=C/c1ccccc1OC(F)F	none
COC(=O)c1ccc(CSc2nnc(CS(=O)Cc3ccc(Br)cc3)n2-c2ccccc2)cc1 (stereo not drawn)	none
COCCN1C(=O)/C(=C2/C(=O)N(CC(=O)Nc3ccccc3Cl)c3ccccc32)SC1=S	none
CN(Cc1ccccc1)C(=O)Cn1nnc(-c2ccccc2)c1COc1ccc2ccccc2c1	ADAM17 inh 20.3, ADAM10 inh 34.2 (no result: JMJD2C inh, NR2E3 ag-2) | ADAM10 confirm inactive | ADAM17 ctr inactive | ADAM10 counter 25.0 | ADAM17 confirm 15.6
Cc1cccc(NC(=S)NNc2ncc(C(F)(F)F)cc2Cl)c1	ADAM17 inh 13, ADAM10 inh 21 | ADAM10 confirm inactive | ADAM17 ctr inactive | ADAM10 counter inactive | ADAM17 confirm inactive
Cc1nc(-c2ccc(S(=O)(=O)Nc3cccc(Cl)c3)cc2)co1	none
COc1ccccc1N(Cc1ccccc1)S(=O)(=O)c1cccc(C(=O)Nc2cc(C)ccn2)c1	ADAM17 inh 9.0 | ADAM10 counter inactive | ADAM17 confirm inactive
Cc1onc(-c2ccccc2)c1C(=O)OCC(=O)Nc1ccc(OC(F)(F)F)cc1	ADAM17 inh 9.4, ADAM10 inh 24.8 | ADAM10 confirm inactive | ADAM17 ctr inactive | ADAM10 counter 32.6 | ADAM17 confirm 17.2
N#Cc1c(-c2cccnc2)c2c([nH]c1=S)CCCC2	none
Cn1c(=O)c(=O)n(C)c2cc(S(=O)(=O)N3CCN(CCO)CC3)ccc21	none (no result: JMJD2C inh, NR2E3 ag-1, NR2E3 ag-2)
COc1ccc(-c2[nH]c(-c3ccc(C)cc3)nc2SCC(=O)Nc2nccs2)cc1	ADAM10 inh 20 | ADAM10 confirm inactive | ADAM17 ctr inactive
CC(O)(c1ccc(F)c(F)c1)c1nc(-c2csc3ccccc23)cs1 (stereo not drawn)	none (no result: JMJD2C inh, NR2E3 ag-2)
CC(=O)OCC(=O)NCC1CCN(C(=O)C(=O)c2cc3ccccc3o2)CC1	none (no result: JMJD2C inh, NR2E3 ag-1, NR2E3 ag-2)
CN1CCCCC1(C)C(=O)NCc1cc(Cl)ccc1F (stereo not drawn)	none (no result: JMJD2C inh, NR2E3 ag-2)
O=[N+]([O-])c1cc(C(F)(F)F)ccc1NCCc1c[nH]c2ccc(O)cc12	ADAM17 inh 12.5, ADAM10 inh 30.6 | ADAM10 confirm inactive | ADAM17 ctr inactive | ADAM10 counter 27.3 | ADAM17 confirm 13.9
Cc1cccc(NC(=S)NNC(=O)c2cccc([N+](=O)[O-])c2)c1	ADAM10 inh 20.8 | ADAM10 confirm inactive | ADAM17 ctr inactive
Clc1ccc(-n2c(SCc3cccc4ccccc34)nnc2-c2ccccn2)cc1	ADAM17 inh 11 (no result: JMJD2C inh, NR2E3 ag-1, NR2E3 ag-2) | ADAM10 counter 27 | ADAM17 confirm 14
Cc1cccc(C2(c3cccc(C)c3)OC(=O)c3ccccc32)c1	ADAM17 inh 9.6 | ADAM10 counter inactive | ADAM17 confirm 15
CCN1CCN(CC(=O)Nc2ccc(N(C)C)cc2)CC1	none
COc1ccc(C(=O)OCC(=O)Nc2ccc(Cl)c(C(F)(F)F)c2)c(OC)c1OC	ADAM17 inh 8.7, ADAM10 inh 20.2 | ADAM10 confirm inactive | ADAM17 ctr inactive | ADAM10 counter 22.5 | ADAM17 confirm 12.6
O=C1CCN(S(=O)(=O)c2ccccc2)CCN1CCOCc1ccc(C(F)(F)F)cc1	none
CCOC(=O)c1ccc(NC(=O)C2CCCN(S(=O)(=O)c3ccc(F)cc3)C2)cc1 (stereo not drawn)	ADAM17 inh 8.8, ADAM10 inh 25.2 | ADAM10 confirm inactive | ADAM17 ctr inactive | ADAM10 counter inactive | ADAM17 confirm 12.8
CCOc1cc(C(=O)NCC(C)(C)CNC(=O)c2cc(OCC)c(OCC)c(OCC)c2)cc(OCC)c1OCC	ADAM10 inh 21 | ADAM10 confirm inactive | ADAM17 ctr inactive
COc1cccc(NC(=S)N(Cc2ccccn2)Cc2ccccc2Cl)c1	ADAM17 inh 9.3, ADAM10 inh 22 | ADAM10 confirm inactive | ADAM17 ctr inactive | ADAM10 counter 24 | ADAM17 confirm 13
O=C1C=C(c2cccc(Cl)c2O)C[C@@H](c2ccc(Cl)cc2)C1	ADAM17 inh 14, ADAM10 inh 22 | ADAM10 confirm inactive | ADAM17 ctr inactive | ADAM10 counter 22 | ADAM17 confirm 13
Cc1ccc(OCCC(=O)OCC(=O)Nc2ccc(C)c(S(=O)(=O)N3CCOCC3)c2)cc1	ADAM17 inh 9.1 (no result: JMJD2C inh, NR2E3 ag-2) | ADAM10 counter inactive | ADAM17 confirm inactive
